# MEKK2 mut-MEK5: signal of MEK5 binding to mutant human MEKK2 PB1 domain; bead flow cytometry, Alexa488-MEK5 binding to MEKK2 mutant; percent response, % at 10 µM; 290,000 compounds, 0.35% hits; in the data active = percent response above about 24%, passing the limit was not always enough
# MEKK3 PB1 HTS: modulators (inhibitors or enhancers) of MEK5 binding to human MEKK3 PB1 domain. Q99759. bead-based flow cytometry, Alexa488-MEK5 binding to MEKK3; actives lie on both sides; 0 = blocked by unlabeled MEK5, 100 = vehicle. binding response (% of control), % at 10 µM. 290,000 compounds, 1.4% hits. AID 1529;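 active = binding response more than 3 SD above or below the average of its plate-row segment, actives on both sides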;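 note: Alexa488 bead fluorescence after subtracting the streptavidin-only scavenger bead signal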
# Target sequence (Q99759 whole entry, looked up, the tested form may be a part): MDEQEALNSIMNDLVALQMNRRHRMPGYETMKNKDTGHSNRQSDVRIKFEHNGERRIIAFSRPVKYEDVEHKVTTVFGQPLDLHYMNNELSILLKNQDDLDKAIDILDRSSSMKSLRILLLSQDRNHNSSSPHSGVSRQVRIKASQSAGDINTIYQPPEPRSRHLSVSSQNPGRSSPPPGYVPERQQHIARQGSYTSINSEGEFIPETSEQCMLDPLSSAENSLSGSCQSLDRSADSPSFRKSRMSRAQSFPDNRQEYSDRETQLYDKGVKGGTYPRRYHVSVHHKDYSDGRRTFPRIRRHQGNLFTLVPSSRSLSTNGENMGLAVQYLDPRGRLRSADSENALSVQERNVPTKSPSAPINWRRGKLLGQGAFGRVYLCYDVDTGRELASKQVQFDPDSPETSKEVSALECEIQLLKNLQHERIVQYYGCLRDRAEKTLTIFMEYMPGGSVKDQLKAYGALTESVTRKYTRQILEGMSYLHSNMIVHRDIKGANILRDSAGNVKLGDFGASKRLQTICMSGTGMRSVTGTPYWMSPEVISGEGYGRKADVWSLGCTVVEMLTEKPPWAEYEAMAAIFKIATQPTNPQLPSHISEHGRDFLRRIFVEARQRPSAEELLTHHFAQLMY
# VIM-2 inhibitor: inhibitors of Pseudomonas aeruginosa VIM-2 metallo-beta-lactamase; purified VIM-2, nitrocefin hydrolysis, epi-absorbance fluorescence; inhibition, % at 5.6 µM; 290,000 compounds, 0.89% hits;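 active = inhibition above the mean of all tested compounds plus 3 SD, cutoff set per screening run, cut at about 7.5% in these data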;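 note: red hydrolysis product quenches plate fluorescence so inhibitors raise well fluorescence; 0% = enzyme with DMSO and 100% = DMSO without enzyme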
# MEKK2wt PB1 HTS: raises or lowers MEK5 binding to wildtype human MEKK2 PB1 domain; Q9Y2U5; bead flow cytometry, Alexa488-MEK5 binding to MEKK2 WT; actives lie on both sides; binding response (% of control), % at 10 µM; 290,000 compounds, 1.1% hits; in the data active = binding response below about 67% or above about 130%
# IMP-1 inh: inhibitors of Pseudomonas aeruginosa IMP-1 metallo-beta-lactamase. 290,000 compounds, 0.45% hits. AID 1556. purified IMP-1, nitrocefin hydrolysis, epi-absorbance fluorescence. inhibition, % at 5.6 µM;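 active = inhibition above the mean plus 3 SD of all compounds in the same screening run, cut at about 4.5% in these data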;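 note: 0% = IMP-1 with DMSO and 100% = DMSO wells lacking enzyme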
#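 system = purified recombinant IMP-1 beta-lactamase | amount = 0.2 nM IMP-1, as dispensed | medium = HEPES buffer pH 7.1 with ZnSO4 and Brij 35 | times = 25 °C, 15 min preincubation, 25 min reaction | detection = plate fluorescence quenching by hydrolysis product, ex 480/em 530 nm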
# MEKK2wt confirm: raises or lowers MEK5 binding to wildtype human MEKK2, retest; shares compounds with MEKK3 PB1 HTS; bead flow cytometry, Alexa488-MEK5 binding to MEKK2 WT; actives lie on both sides; binding response (% of control), % at 10 µM; 5,900 compounds, 2.4% hits; AID 1892; in the data active = binding response below about 16% or above about 210%; inactive = in between
# MEKK2mut-MEK5: signal of MEK5 binding to mutant human MEKK2, retest; shares compounds with MEKK3 PB1 HTS; bead flow cytometry, Alexa488-MEK5 binding to MEKK2 mutant; percent response, % at 10 µM; 5,900 compounds, 2% hits; AID 1893; in the data active = percent response mostly above about 71%, no sharp cut-off; inactive = mostly below about 38%;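 note: higher means compound restores mutant binding toward wildtype level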
# MEKK3-MEK5 inh: MEKK3-MEK5 PB1 inhibition, single concentration confirmation; shares compounds with MEKK3 PB1 HTS; binding response (% of control), % at 10 µM; 5,900 compounds, 1.8% hits; bead flow cytometry, Alexa488-MEK5 binding to MEKK3; stronger effect = lower value;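 active = binding response below 72% of control, or above a set upper limit, though filed actives all read lower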;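 note: 100% = DMSO only wells and 0% = binding blocked by excess unlabeled MEK5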
# Active calls of the source: *; / = not tested or not shown; [ ] = another dose, or the depositor's remark. Most compounds without a hit are left out; they make up all but 3.4% or so of the library.
SMILES,MEKK2 mut-MEK5,MEKK3 PB1 HTS,VIM-2 inhibitor,MEKK2wt PB1 HTS,IMP-1 inh,MEKK2wt confirm,MEKK2mut-MEK5,MEKK3-MEK5 inh
COc1cc(C2C(C#N)=C(C)NC3=C2C(=O)c2ccccc23)cc(OC)c1OC (configuration not stated),-14,75,-3,79,-4,/,/,/
CCOc1ccc(NC(=S)N(CCCN2CCCC2)Cc2cccn2Cc2ccc(Cl)cc2)cc1,3,110,-3,186*,-4,147,21,105
CCOc1cc(CNCCCN2CCOCC2)ccc1OCC(=O)Nc1cccc2ccccc12,18,106,2,141*,-4,115,-1,99
O=C1NC2=C(C(=O)CCC2)C(c2ccc([N+](=O)[O-])cc2)N1 (configuration not stated),3,101,2,102,-3,/,/,/
O=C(Nc1ccc(Oc2ncnc3cc(Cl)ccc23)nc1)c1cccs1,-17,87,-1,93,-3,/,/,/
c1cc(OCCCN2CCCCC2)ccc1CN1CCCCC1,33*,113,-1,190*,-2,139,31,106
CCc1ccc(NC(=O)Cn2cnc3sc(C)c(S(=O)(=O)N4CCOCC4)c3c2=O)cc1,6,102,-1,106,-2,/,/,/
CN(/N=C/c1ccncc1)c1cnc2ccccc2n1,-2,74*[inhibitor],1,88,-3,104,3,104
O=C(CNS(=O)(=O)c1ccc(F)c(Cl)c1)NCCc1ccccc1,-1,94,-3,94,-5,/,/,/
COCCNC(=O)C(c1cccs1)N(Cc1ccccc1)C(=O)Cn1nnc2ccccc21 (configuration not stated),8,105,-4,110,-1,/,/,/
COC(=O)c1ccc(Nc2cc(C)nc3ccc(C)cc23)cc1,17,98,5,104,-2,/,/,/
CC(Oc1ccc2c3c(c(=O)oc2c1)CCCC3)C(=O)NCCN1CCOCC1 (configuration not stated),1,100,7,96,-1,/,/,/
CCOC(=O)CN1C=C(c2ccc3ccccc3n2)C(C[N+](=O)[O-])c2ccccc21 (configuration not stated),82*,103,0,67*,-3,102,-10,96
COc1cc(C(C)=O)ccc1OCC(O)CN1CCN(c2cc(C)cc(C)c2)CC1 (configuration not stated),0,98,-2,101,-3,/,/,/
Cc1cc(C)c(COc2ccc(/C=N/n3c(C)n[nH]c3=S)cc2)c(C)c1,-2,72*[inhibitor],-2,82,-2,91,-10,94
CCCCSCCCNC(=O)Nc1cccc(OC)c1,5,105,-6,103,-4,/,/,/
O=C(O)c1ccc(CN2C(=O)CSC2=S)cc1,5,124*,0,119,2,98,-4,98
CCOC(=O)N1CCN(c2nc3ccc(C(=O)c4ccccc4)cc3n3cnnc23)CC1,2,101,-3,99,-3,/,/,/
Cc1ccc(-n2c(=S)[nH]c3c(oc4ccccc43)c2=O)cc1,4,99,-2,100,-3,/,/,/
Cn1c(=O)n(C)c2cc(S(=O)(=O)NCCOCCO)ccc21,-27,2.0*[inhibitor],-4,-1.0*[inhibitor],-2,103,2,102
COCCNC(=O)c1n[nH]c2ccccc12,-3,70*[inhibitor],0,85,-2,105,-2,104
Cn1c(=O)cc(OCC(=O)NCc2cccnc2)c2ccccc21,-1,97,2,93,-3,/,/,/
CCOC(=O)C1CCN(C(=O)CSc2ccc(Br)cc2)CC1,3,101,-2,98,-2,/,/,/
COc1ccc(N2CCN(C(CNC(=O)C(=O)NCC3CCCO3)c3ccco3)CC2)cc1 (configuration not stated),1,132*,-1,114,-3,105,0,102
Cc1nsc2c1ccc1ccccc12,-16,102,-1,89,-3,/,/,/
SMILES,MEKK2 mut-MEK5,MEKK3 PB1 HTS,VIM-2 inhibitor,MEKK2wt PB1 HTS,IMP-1 inh,MEKK2wt confirm,MEKK2mut-MEK5,MEKK3-MEK5 inh
O=C(NNC(=O)c1ccccc1C(=O)O)c1cc2ccccc2o1,0,97,-4,97,-4,/,/,/
O=C(Nn1c(O)c(C=C2N=c3ccccc3=N2)sc1=S)c1cccc(Cl)c1,-4,79,-2,49*[inhibitor],-5,63,-21,95
CC1CN(Cc2cn(C)nc2-c2ccc(Oc3ccccc3)cc2)CCN1C (configuration not stated),49,112,-2,172*,-2,109,0,98
Cc1c(C#N)c(N=CN(C)C)c(C(=O)c2ccccc2)n1-c1ccc(Br)cc1,-2,92,-3,93,0,/,/,/
CN1CCN(CCCN(Cc2ccco2)C(=S)Nc2ccc(Cl)cc2)CC1,3,107,-1,105,-3,/,/,/
c1ccc2c(Cn3ccnc3)c[nH]c2c1,0,98,-1,101,-1,/,/,/
CCN1CCN(Cc2ccc(NC(=O)c3ccc(C)c(NC(=O)N4CCNC4=O)c3)cc2C(F)(F)F)CC1,5,107,1,126,-3,/,/,/
CCCCOc1ccc(S(=O)(=O)NCc2csc(C)n2)cc1,-1,100,-5,100,-3,/,/,/
Cc1cc(C)c2c(NC(=S)NC(=O)c3ccccc3)n[nH]c2n1,-18,42*[inhibitor],-2,51,-1,101,8,104
COc1ccccc1N1CCN(C(=O)c2ccc3[nH]c4c(c3c2)CCCC4)CC1,1,145*,-2,107,-2,97,0,106
CC(C)(C)Nc1nc(Oc2ccc(=O)[nH]n2)nc(N2CCOCC2)n1,-2,75*[inhibitor],-1,88,-2,104,0,101
CSc1ccc(/C=N/NC(=O)CN2CCN(Cc3ccc(Cl)cc3)CC2)cc1,2,137*,-2,111,-2,111,9,103
Cc1ccc(SCCC(=O)NCc2ccncc2)cc1,-5,99,-1,94,-3,/,/,/
CCOC(=O)C1=C(C)NC(=O)C1CC(=O)Nc1ccccc1 (configuration not stated),6,125*,-2,115,-3,102,2,99
O=C(Nc1ccc(N2CCCCC2)cc1)c1cncc(Br)c1,1,99,-4,38*[inhibitor],-4,97,-4,99
